Measurements taken from ChEMBL document CHEMBL2040734, “Benzothiazoles: search for anticancer agents” (2012).

Tests used:
Format in all cases: functional
[1] = tested on: OVCAR-8; experiment: Cytotoxicity against human OVCAR8 cells assessed as cell growth at 0.01 uM after 48 hrs by sulforhodamine B assay; settings: OVCAR-8, 48 h, read-out: Activity
[2] = tested on: Malme-3M; experiment: Cytotoxicity against human MALME-3M cells assessed as cell growth at 0.1 uM after 48 hrs by sulforhodamine B assay; settings: read-out: Activity
[3] = tested on: NCI/ADR-RES; experiment: Cytotoxicity against human NCI/ADR-RES cells assessed as cell growth at 0.1 uM after 48 hrs by sulforhodamine B assay; settings: read-out: Activity
[4] = tested on: RXF 393; experiment: Cytotoxicity against human RXF393 cells assessed as cell growth at 0.1 uM after 48 hrs by sulforhodamine B assay; settings: RXF 393, 48 h, read-out: Activity
[5] = tested on: HCT-116; experiment: Cytotoxicity against human HCT116 cells assessed as cell growth at 100 uM after 48 hrs by sulforhodamine B assay; settings: HCT-116, 48 h, read-out: Activity
In short: (§1)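 Five-dose NCI panel run at 0.01, 0.1, 1, 10 and 100 µM. Cells were in RPMI 1640 with 5% FBS and 2 mM L-glutamine, seeded at 5000–40,000 cells/well and pre-incubated 24 h. Drug was diluted from a DMSO stock into medium with 50 µg/ml gentamicin. Exposure was 48 h at 37 °C, 5% CO2. Cells were fixed with cold TCA and stained with 0.4% SRB, read at 515 nm. Percent growth came from time-zero, control and test absorbances.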

[6] = tested on: SW-620; experiment: Cytotoxicity against human SW620 cells assessed as cell growth at 100 uM after 48 hrs by sulforhodamine B assay; settings: SW-620, 48 h, read-out: Activity
[7] = tested on: OVCAR-3; experiment: Cytotoxicity against human OVCAR3 cells assessed as cell growth at 100 uM after 48 hrs by sulforhodamine B assay; settings: OVCAR-3, 48 h, read-out: Activity
[8] = tested on: NCI/ADR-RES; experiment: Cytotoxicity against human NCI/ADR-RES cells assessed as cell growth at 100 uM after 48 hrs by sulforhodamine B assay; settings: read-out: Activity
[9] = tested on: MDA-MB-468; experiment: Cytotoxicity against human MDA-MB-468 cells assessed as cell growth at 0.1 uM after 48 hrs by sulforhodamine B assay; settings: MDA-MB-468, 48 h, read-out: Activity
[10] = tested on: M14; experiment: Cytotoxicity against human M14 cells assessed as cell growth at 1 uM after 48 hrs by sulforhodamine B assay; settings: M14, 48 h, read-out: Activity
[11] = tested on: SK-MEL-2; experiment: Cytotoxicity against human SK-MEL-2 cells assessed as cell growth at 1 uM after 48 hrs by sulforhodamine B assay; settings: SK-MEL-2, 48 h, read-out: Activity
[12] = Cytotoxicity against human Hs 578T cells assessed as cell growth at 1 uM after 48 hrs by sulforhodamine B assay; settings: read-out: Activity; in short: as §1
[13] = tested on: M14; experiment: Cytotoxicity against human M14 cells assessed as cell growth at 10 uM after 48 hrs by sulforhodamine B assay; settings: M14, 48 h, read-out: Activity
[14] = tested on: OVCAR-3; experiment: Cytotoxicity against human OVCAR3 cells assessed as cell growth at 10 uM after 48 hrs by sulforhodamine B assay; settings: OVCAR-3, 48 h, read-out: Activity
[15] = tested on: SF-295; experiment: Cytotoxicity against human SF295 cells assessed as cell growth at 10 '-5 M after 48 hrs by sulforhodamine B assay; settings: SF-295, 48 h, read-out: Activity
[16] = tested on: MOLT-4; experiment: Growth inhibition of human MOLT4 cells after 48 hrs by sulforhodamine B assay; settings: MOLT-4, 48 h
In short: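 Leukemia suspension lines were grown in RPMI 1640 with 5% FBS and 2 mM L-glutamine and plated at 5000–40,000 cells/well with 24 h preincubation. They were treated at 0.01, 0.1, 1, 10 and 100 µM (DMSO stock) for 48 h at 37 °C. Settled cells were fixed with 80% TCA (16% final) and stained with 0.4% SRB in 1% acetic acid, then read at 515 nm. GI50 was calculated against time-zero and control wells.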

[17] = tested on: SNB-75; experiment: Growth inhibition of human SNB75 cells after 48 hrs by sulforhodamine B assay; settings: SNB-75, 48 h
In short: (§2)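 Adherent NCI-60 lines were grown in RPMI 1640 with 5% FBS and 2 mM L-glutamine, plated at 5000–40,000 cells/well and preincubated 24 h. They were then exposed to five concentrations (0.01–100 µM, from a DMSO stock) for 48 h at 37 °C, 5% CO2. Cells were fixed with cold TCA (10% final, 60 min, 4 °C) and stained with 0.4% SRB. Dye was solubilized in 10 mM Tris base and A515 read. GI50 was derived from time-zero, control and treated absorbances.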

[18] = tested on: SN12C; experiment: Growth inhibition of human SN12C cells after 48 hrs by sulforhodamine B assay; settings: for CC50: read-out: LC50 (the source's name); in short: as §2
[19] = tested on: MDA-MB-468; experiment: Growth inhibition of human MDA-MB-468 cells after 48 hrs by sulforhodamine B assay; settings: MDA-MB-468, 48 h; for CC50: read-out: LC50 (the source's name); in short: as §2
[20] = tested on: CCRF-CEM; experiment: Cytotoxicity against human CCRF-CEM cells at 0.01 uM after 48 hrs by sulforhodamine B assay
In short: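 CCRF-CEM suspension leukemia cells in RPMI 1640 with 5% FBS and 2 mM L-glutamine, plated 24 h before dosing. Five concentrations (0.01–100 µM) were applied from a DMSO stock for 48 h at 37 °C. Settled cells were fixed with 80% TCA (final 16%) and stained with SRB, with read-out at 515 nm. Percent growth was derived from time-zero and control absorbances.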

[21] = tested on: EKVX; experiment: Cytotoxicity against human EKVX cells assessed as cell growth at 0.01 uM after 48 hrs by sulforhodamine B assay; settings: read-out: Activity; in short: as §1
[22] = tested on: MDA-MB-435; experiment: Cytotoxicity against human MDA-MB-435 cells assessed as cell growth at 0.01 uM after 48 hrs by sulforhodamine B assay; settings: MDA-MB-435, 48 h, read-out: Activity
[23] = tested on: SK-MEL-5; experiment: Cytotoxicity against human SK-MEL-5 cells assessed as cell growth at 0.01 uM after 48 hrs by sulforhodamine B assay; settings: SK-MEL-5, 48 h, read-out: Activity
[24] = tested on: HOP-62; experiment: Cytotoxicity against human HOP62 cells assessed as cell growth at 10 '-5 M after 48 hrs by sulforhodamine B assay; settings: HOP-62, 48 h, read-out: Activity
In short: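 Primary one-dose screen across the NCI 60-line panel at 10 µM. Cells were grown in RPMI 1640 with 5% FBS and 2 mM L-glutamine and held 24 h before drug. Drug was diluted from a DMSO concentrate. Exposure was 48 h at 37 °C, 5% CO2. Cells were fixed with TCA and stained with SRB, with absorbance read at 515 nm. Percent growth was calculated against time-zero and untreated control.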

[25] = tested on: OVCAR-5; experiment: Cytotoxicity against human OVCAR5 cells assessed as cell growth at 0.01 uM after 48 hrs by sulforhodamine B assay; settings: OVCAR-5, 48 h, read-out: Activity

Which growth at 0.01 µM [1] does the source give for `Cc1ccc2nc(Nc3c(C)cccc3C)sc2c1` here?
The growth at 0.01 µM was 103%.

What about the growth at 0.1 µM [2] of the same molecule?
The growth at 0.1 µM was 103%.

What about the growth at 0.1 µM [3] of the same molecule?
The growth at 0.1 µM was 93%.

And the growth at 0.1 µM [4]?
Its growth at 0.1 µM is 85%.

And the growth at 100 µM [5]?
Its growth at 100 µM is 49%.

And the growth at 100 µM [6]?
The growth at 100 µM was 45%.

And the growth at 100 µM [7]?
The growth at 100 µM was 66%.

What about the growth at 100 µM [8] of the same molecule?
The growth at 100 µM was 46%.

And the growth at 0.1 µM [9]?
Its growth at 0.1 µM is 82%.

What about the growth at 1 µM [10] of the same molecule?
The growth at 1 µM was 58%.

What about the growth at 1 µM [11] of the same molecule?
The growth at 1 µM was 67%.

And the growth at 1 µM [12]?
The growth at 1 µM was 64%.

What about the growth at 10 µM [13] of the same molecule?
The growth at 10 µM was 42%.

And the growth at 10 µM [14]?
Its growth at 10 µM is 52%.

And the growth at 10 µM [15]?
Its growth at 10 µM is 18.9%.

And the GI50 [16]?
Its GI50 is greater than 100 µM.

And the LC50 [16]?
Its LC50 is greater than 100 µM.

What about the TGI [16] of the same molecule?
The TGI was greater than 100 µM.

And the GI50 [17]?
Its GI50 is 1.26 µM.

What about the LC50 [17] of the same molecule?
The LC50 was greater than 100 µM.

And the TGI [17]?
Its TGI is greater than 100 µM.

And the TGI [18]?
Its TGI is greater than 100 µM.

What about the CC50 [18] of the same molecule?
Its CC50 is greater than 100 µM.

What about the GI50 [19] of the same molecule?
The GI50 was 0.33 µM.

What about the TGI [19] of the same molecule?
Its TGI is greater than 100 µM.

What about the CC50 [19] of the same molecule?
The CC50 was greater than 100 µM.

What about the Activity [20] of the same molecule?
Its Activity is 94%.

And the growth at 0.01 µM [21]?
Its growth at 0.01 µM is 93%.

What about the growth at 0.01 µM [22] of the same molecule?
Its growth at 0.01 µM is 95%.

What about the growth at 0.01 µM [23] of the same molecule?
Its growth at 0.01 µM is 95%.

What about the growth at 10 µM [24] of the same molecule?
Its growth at 10 µM is 45.7%.

What about the growth at 0.01 µM [25] of the same molecule?
The growth at 0.01 µM was 93%.

For `Clc1cccc(Cl)c1Nc1nc2cccc(Cl)c2s1`, which growth at 0.01 µM [1] is on record?
Its growth at 0.01 µM is 101%.

What about the growth at 0.1 µM [2] of the same molecule?
The growth at 0.1 µM was 90%.

And the growth at 0.1 µM [3]?
The growth at 0.1 µM was 87%.

What about the growth at 0.1 µM [4] of the same molecule?
The growth at 0.1 µM was 73%.

And the growth at 100 µM [5]?
Its growth at 100 µM is -73%.

And the growth at 100 µM [6]?
Its growth at 100 µM is -82%.

And the growth at 100 µM [7]?
The growth at 100 µM was -76%.

What about the growth at 100 µM [8] of the same molecule?
Its growth at 100 µM is -55%.

What about the growth at 0.1 µM [9] of the same molecule?
The growth at 0.1 µM was 81%.

What about the growth at 1 µM [10] of the same molecule?
The growth at 1 µM was 73%.

What about the growth at 1 µM [11] of the same molecule?
Its growth at 1 µM is 71%.

And the growth at 1 µM [12]?
Its growth at 1 µM is 49%.

What about the growth at 10 µM [13] of the same molecule?
The growth at 10 µM was -68%.

And the growth at 10 µM [14]?
The growth at 10 µM was -96%.

And the growth at 10 µM [15]?
The growth at 10 µM was -45.1%.

And the GI50 [16]?
The GI50 was 1.05 µM.

What about the LC50 [16] of the same molecule?
The LC50 was greater than 100 µM.

And the TGI [16]?
Its TGI is 3.75 µM.

And the GI50 [17]?
Its GI50 is 0.791 µM.

And the LC50 [17]?
The LC50 was greater than 100 µM.

And the GI50 [18]?
Its GI50 is 0.772 µM.

And the TGI [18]?
The TGI was 2.12 µM.

What about the CC50 [18] of the same molecule?
The CC50 was 4.85 µM.

What about the GI50 [19] of the same molecule?
The GI50 was 0.343 µM.

What about the TGI [19] of the same molecule?
Its TGI is 1.74 µM.

And the CC50 [19]?
The CC50 was 5.79 µM.

What about the Activity [20] of the same molecule?
The Activity was 96%.

What about the growth at 0.01 µM [21] of the same molecule?
Its growth at 0.01 µM is 96%.

What about the growth at 0.01 µM [22] of the same molecule?
The growth at 0.01 µM was 96%.

What about the growth at 0.01 µM [23] of the same molecule?
Its growth at 0.01 µM is 94%.

What about the growth at 10 µM [24] of the same molecule?
The growth at 10 µM was -38.2%.

What about the growth at 0.01 µM [25] of the same molecule?
The growth at 0.01 µM was 102%.
